Screens: PubChem BioAssay, The Scripps Research Institute Molecular Screening Center
Rows were chosen to be rich in hits. Some 1.7% of all compounds tested hit in one or more screens of this group.
M1 ag parental: nonselective activator or artifact in parental CHO-K1 cells; activation, % at 3 µM; 360,000 tested, 0.48% active; Fluo-8 calcium fluorescence; scaled to maximal ATP response, vehicle zero; AID 602248; in the data active means activation above about 15%;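 further: untransfected CHO-K1 host cells lacking M1 receptor as counterscreen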
CHRM5 antagonist: antagonists of human muscarinic M5 receptor (CHRM5); inhibition, % at 3 µM; AID 624040; CHO-hM5 cells, Fluo-8 calcium fluorescence, ACh EC80; P08912; 360,000 tested, 0.59% active;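 active means inhibition above a per-plate cutoff, the mean of that plate's test compounds plus 3 SD, cut at about 27% in these data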;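 further: 0% = acetylcholine EC80 with DMSO and 100% = DMSO without agonist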
Target sequence (P08912 whole entry, looked up): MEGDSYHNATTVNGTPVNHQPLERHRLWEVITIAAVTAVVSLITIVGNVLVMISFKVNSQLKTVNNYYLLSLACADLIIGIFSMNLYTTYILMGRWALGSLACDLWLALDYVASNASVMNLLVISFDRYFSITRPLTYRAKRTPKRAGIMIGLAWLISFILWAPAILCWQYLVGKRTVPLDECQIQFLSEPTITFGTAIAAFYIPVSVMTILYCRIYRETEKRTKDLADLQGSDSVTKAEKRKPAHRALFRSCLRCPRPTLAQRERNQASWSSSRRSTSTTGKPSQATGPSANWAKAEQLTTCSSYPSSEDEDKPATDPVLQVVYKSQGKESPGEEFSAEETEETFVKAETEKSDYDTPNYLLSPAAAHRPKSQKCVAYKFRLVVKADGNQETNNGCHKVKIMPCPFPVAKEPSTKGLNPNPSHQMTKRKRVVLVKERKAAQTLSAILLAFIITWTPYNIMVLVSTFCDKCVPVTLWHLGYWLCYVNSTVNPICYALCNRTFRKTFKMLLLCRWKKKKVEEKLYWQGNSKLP
CHO-K1 Ca antag: M1 antagonist counterscreen hit in parental CHO-K1 cells; AID 602250; ATP-induced calcium, Fluo-8 fluorescence; 360,000 tested, 0.6% active; inhibition, % at 3 µM;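 active means inhibition above a per-plate cutoff, the plate's mean sample inhibition plus 3 SD, cut at about 24% in these data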;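 further: 0% = DMSO plus EC80 ATP and 100% = DMSO alone without ATP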
CHO-K1 Ca PAM: M1 PAM counterscreen hit in parental CHO-K1 cells. 360,000 tested, 0.02% active. AID 602247. ATP EC20, Fluo-8 calcium fluorescence; 0% at ATP EC20, 100% at ATP max. activation, % at 3 µM;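 active means activation above the run cutoff, the mean activation of all test compounds plus 3 SD, cut at about 40% in these data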;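 further: peak over basal fluorescence ratio in a 140 s read after ATP addition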
CHRM5 PAM: positive allosteric modulators of human muscarinic M5 receptor; P08912; CHO-K1 hM5, Fluo-8 calcium, ACh EC20 PAM; 0% = ACh EC20, 100% = ACh EC100; 360,000 tested, 0.3% active; activation, % at 3 µM;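 active means activation above the run cutoff, the mean activation of all test compounds plus 3 SD, cut at about 18% in these data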
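System: CHO-K1 cell line with stable human muscarinic M5 receptor expression | Also added: EC20 acetylcholine as agonist stimulus | Compound: One concentration, 3 µM final (nominal) | Timing: Fluo-8 loading 80 min at 37 °C plus 30 min room temperature | Measured by: Fluo-8 calcium dye fluorescence, kinetic read | Read-out basis: % activation, ACh-normalized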
CHRM5 agonist: CHRM5 agonism in calcium assay; activation, % at 3 µM; AID 624037; 360,000 tested, 0.19% active; CHO-K1 hM5 cells, Fluo-8 calcium fluorescence; 0% DMSO wells, 100% maximal acetylcholine response;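 active means activation above the run's mean over test compounds plus 3 SD, cut at about 23% in these data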;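 further: signal is peak over basal fluorescence ratio across the kinetic read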
An asterisk follows results filed as active.

SMILES	M1 ag parental	CHRM5 antagonist	CHO-K1 Ca antag	CHO-K1 Ca PAM	CHRM5 PAM	CHRM5 agonist
CN1CCN(c2nc3c(c(=O)[nH]c(=O)n3C)n2CCSc2nc3ccccc3s2)CC1	0	-2	27*	-9	0	0
Cc1cccc2cc(CN(CCN3CCOCC3)C(=O)Nc3ccccc3F)c(=O)[nH]c12	1	-2	30*	-14	2	-2
CN(C)N(Cc1ccccc1)C(=O)C(O)(c1ccccc1)c1ccccc1	3	-2	-4	13	-12	-23
CCN(C(=O)c1cccs1)c1nc(-c2ccc(OC)cc2)cs1	1	-10	-9	21	5	-1
O=C(CSc1nc2nn(-c3ccccc3)c(=O)c-2c2n1CCCCC2)Nc1cccc(F)c1	5	8	-27	8	-4	-2
COc1cccc(C(=O)C2CCCN(Cc3cn[nH]c3C3CCCCC3)C2)c1 (stereo unspecified)	0	13	17	-12	-1	-5
Cn1cc(S(=O)(=O)N2CCc3ccccc32)cc1C(=O)NC(C)(C)C	6	41*	26*	-13	-22	10
C#CCNc1ccc([N+](=O)[O-])cc1	0	6	-6	22	-2	-6
CC(C)N(C(=O)COC(=O)c1cc(Cl)cc(Cl)c1N)C(C)C	1	27*	0	3	-15	-7
Cc1c(OCc2ccccc2)c(=O)ccn1Cc1ccc(Cl)cc1	1	1	-6	20	-8	-4
Cc1ccc(C(=O)OCN2C(=O)c3ccccc3C2=O)cc1S(=O)(=O)N1CCOCC1	1	-6	-5	19	4	-3
CC(C)c1cc(=O)oc2c3c4c(cc12)CCCN4CCC3	0	-5	-12	10	-1	-4
O=C(NCCN1CCOCC1)N1c2ccccc2Sc2ccccc21	2	59*	7	9	-29	-13
Cc1ccc(-c2nc(N)n(C(=O)c3cccnc3)n2)cc1	0	1	-15	13	-4	-4
O=C(NCc1ccc(F)c(F)c1)c1cccc2c(-c3cccnc3)coc12	12	13	2	1	-13	6
Cc1noc(NS(=O)(=O)c2ccc(NC(=O)c3ccc(N4C(=O)c5ccccc5C4=O)cc3)cc2)c1C	-1	-29	-1	11	19*	3
CC1(c2ccc(OC(F)F)cc2)NC(=O)N(CC(=O)Nc2ccc3c(c2)OCO3)C1=O (stereo unspecified)	29*	17	-14	20	1	41*
O=C(Nc1ccncc1)c1ccc2c(c1)C(=O)N(C1CCCCC1)C2=O	9	31*	17	12	-41	6
C=CCn1c(C)cc(C(=O)CSc2nc3ccccc3c(=O)[nH]2)c1C	11	22	5	0	-29	3
COC(/C(=N/O)c1ccc(Cl)cc1)c1ccccc1 (stereo unspecified)	9	29*	31*	-17	-20	-5
O=C(NN1C(=O)/C(=C/c2ccc(O)c(O)c2)SC1=S)c1ccccc1	12	14	11	-6	-5	40*
COc1ccc(N2CCN(CCNC(=O)Nc3ccc(C)c(Cl)c3)CC2)cc1	18*	8	-12	-8	-4	3
N#C/C(=C\c1ccc(-c2ccccc2[N+](=O)[O-])o1)C(N)=O	0	7	-3	10	3	-3
Cc1cc(C)n2ncc(C(=O)NCCc3ccccc3)c2n1	1	3	-17	30	4	1
COc1cccc(C=Cc2nccc3ccccc23)c1OC	0	17	14	-6	-1	-6
Cc1sc2nc(CN(C(=O)NC3CCCCC3)C3CCCC3)[nH]c(=O)c2c1C	0	6	12	-7	-5	2
COc1cccc(CNCCc2c[nH]c3ccccc23)c1OCc1ccccc1	21*	29*	12	5	-19	8
N#C/C(=C\c1ccc(O)c([N+](=O)[O-])c1)c1nc2ccccc2s1	14	31*	29*	-10	-20	14
